Screens: PubChem BioAssay, several laboratories
EP2 mod = EP2 receptor (human) modulation. 260,000 tested, 0.83% active. P43116. induction, % at 25 µM. AID 940. EP2-expressing cells, cAMP HTRF FRET, PGE2 co-stimulation;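 active = compounds whose cAMP rise, as percent of the full-agonist control response, exceeds 60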;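 note: rat C6 glioma line stably carrying human EP2 under a CMV promoter; the protocol text gives 20 µM as final concentration; 100% = response of wells given 1 µM PGE2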
OX1R antag-1 = antagonists of human orexin 1 receptor (OX1R); O43613; inhibition, % at 6.6 µM; 330,000 tested, 1.8% active; OX1R-expressing cells, FRET antagonist read-out; in the data active = inhibition mostly above about 38%, no sharp cut-off; inactive = mostly below about 40%;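 note: 0% = agonist challenge alone and 100% = reference antagonist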
Target sequence (O43613 whole entry, looked up): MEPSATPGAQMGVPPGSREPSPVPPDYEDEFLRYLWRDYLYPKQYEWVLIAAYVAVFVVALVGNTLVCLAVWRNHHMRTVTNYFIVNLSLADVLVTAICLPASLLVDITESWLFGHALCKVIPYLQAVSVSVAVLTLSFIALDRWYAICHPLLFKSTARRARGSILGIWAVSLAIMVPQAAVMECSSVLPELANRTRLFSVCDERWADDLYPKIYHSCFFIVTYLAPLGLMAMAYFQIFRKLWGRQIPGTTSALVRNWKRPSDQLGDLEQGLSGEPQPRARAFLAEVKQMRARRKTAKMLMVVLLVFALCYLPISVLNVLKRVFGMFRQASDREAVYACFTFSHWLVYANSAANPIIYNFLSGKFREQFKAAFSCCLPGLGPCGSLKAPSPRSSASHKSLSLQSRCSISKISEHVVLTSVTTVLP
EP2 antag = EP2 receptor (human) inhibition; 260,000 tested, 0.52% active; inhibition, % at 25 µM; P43116; C6 glioma cells expressing human EP2, cAMP TR-FRET; cells stimulated with saturating PGE2;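 active = percent inhibition above 40 after rounding to a whole number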;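 note: rat C6 glioma host cells with rolipram phosphodiesterase inhibitor present; the protocol text gives 20 µM as final concentration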
CHO parental Ca = counter-screen for OX1R antagonists: effect in parental CHO cells. parental CHO-K1, ATP-induced calcium, Fluo-8 fluorescence. inhibition, % at 5.6 µM. 330,000 tested, 0.63% active. AID 463079;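 active = inhibition above that plate's mean sample inhibition plus 3 SD, cut at about 26% in these data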;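 note: 0% = ATP-challenged DMSO wells and 100% = DMSO wells without ATP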
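Test system: untransfected parental CHO cell line; also added: ATP stimulus; dosing: 5.6 µM, single dose; signal: calcium-sensitive Fluo-8 fluorescence; measure: percent inhibition of ATP-evoked calcium rise, normalized to controls; benchmarks: low control ATP plus DMSO, high control DMSO only; replication: one well per compound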
GPR7 antagonist = human neuropeptides B/W receptor 1 antagonism; inhibition, % at 4.4 µM; P48145; GPR7-expressing cells, fluorescence antagonist assay; 290,000 tested, 1.1% active; in the data active = inhibition above about 16%, passing the limit was not always enough;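 note: cells stimulated with the agonist NPW; 0% = agonist with vehicle and 100% = vehicle without agonist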
OX1R antag-2 = blocks the human orexin 1 receptor; CHO/OX1R cells, Fluo-8 calcium fluorescence, orexin A; inhibition, % at 5 µM; 330,000 tested, 0.43% active; AID 434989;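 active = inhibition above its plate's threshold, mean inhibition of all tested compounds on the plate plus 3 SD, cut at about 37% in these data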;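 note: 0% = orexin A challenge wells and 100% = SB-334867-A antagonist wells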
* marks the source's active call; other numbers are inactive results; x = no result shown; ! = not confirmed by another sample. The list is not random: actives were taken first. Their share in the collection is about 3.7%.

SMILES	EP2 mod	OX1R antag-1	EP2 antag	CHO parental Ca	GPR7 antagonist	OX1R antag-2
O=Nc1c(O)n(Cc2cccc(Cl)c2)c2ccccc12	34.1	19.4	10.4	60.7*	-14.3	6.3
COc1ccc2[nH]c(=O)c(CN(Cc3cccs3)C(c3nnnn3C(C)(C)C)C(C)C)cc2c1 (stereo unspecified)	68.8*	x	13.5	x	x	x
COc1ccc(-c2cc(C(=O)N(C)Cc3nc4ccccc4c(=O)[nH]3)c3ccccc3n2)cc1OC	x	13.0	x	-16.7	x	23.3
CC[C@@H](Nc1ncnc2c1oc1ccccc12)C(=O)O	-5.2	8.1	4.8	98.8*	-10.9	-3.0
C/C(=C\c1ccccc1)CN(C)CCN(C)C	0.5	x	6.5	x	-3.9	x
COc1cccc(OC)c1C(=O)Nc1sc2c(c1C#N)CCC2	x	54.8*	x	-6.2	-1.2	-11.4
CC(=O)c1c(OC(=O)c2cccc(Cl)c2)c2ccccc2n1C	26.8	1.4	7.8	-9.4	-16.1	-32.5
CCCc1nnc(NC(=O)CSc2ncn[nH]2)s1	21.6	7.3	6.8	3.0	-5.6	-11.0
Cc1cccc(NC(=O)CSCC(=O)Nc2ccccc2N2CCCCC2)c1	x	39.0	x	-32.4	x	-18.1
CC(=O)C(C(C)=O)C(c1ccccc1)c1nc2ccccc2[nH]c1=O (stereo unspecified)	x	x	x	x	10.2	x
CCCCOc1ccc(-c2nnc(N)s2)cc1	-7.9	18.7	8.0	-9.6	-15.8	3.3
CC(=O)O/N=C/c1c(NCc2ccccc2)nc2c(C)cccn2c1=O	48.9	9.6	10.1	-19.3	-10.4	-26.4
O=C(CN1CCCC1c1cccs1)Nc1cccc(S(=O)(=O)N2CCCC2)c1 (stereo unspecified)	x	31.6*	x	-13.4	x	4.6
Cc1cccc(OCC(=O)Nc2ccc(N3CCN(C(=O)c4ccccc4)CC3)cc2)c1C	x	20.4	x	-11.4	-13.7	-4.0
c1ccc([P+](CC[P+](c2ccccc2)(c2ccccc2)c2ccccc2)(c2ccccc2)c2ccccc2)cc1	18.4	x	45.1*	x	x	x
O=C(O)c1ccncc1.O=C(O)c1ccncc1.[NH2-].[NH2-].[Pt]	-14.3	x	51.3*	x	x	x
O=C(COC(=O)C1CC1)NCCc1ccccc1	x	10.3	x	-7.5	x	1.2
Oc1ccc(N=Nc2ccc3c(c2)OCCO3)c(O)c1	17.1	14.2	1.6	6.3	-12.4	-6.7
CCN(CC(=O)NC(C)C)Cc1nc2c(Br)cc(Br)cc2c(=O)[nH]1	65.2*	4.5	13.1	-9.3	-10.8	-46.4
CCC(OC(=O)c1ccco1)C(=O)NCc1ccc(OC)cc1 (stereo unspecified)	x	-0.4	x	-1.1	-1.6	8.5
Cc1nn2c(CN(C(=O)CN3CCOCC3)c3ccccc3)nnc2c2ccccc12	7.5	14.7	11.3	-8.3	3.6	-10.4
Cc1ccccc1OCCSc1nc2ccccc2n1CCC(=O)O	x	73.9*	x	-10.6	-6.6	33.7
CCOC(=O)c1ccc(NC2=CC(=O)C(=O)c3ccccc32)cc1	-40.6	28.2	27.7	-12.5	4.3	-30.0
O=C(NCCc1cn2ccccc2n1)C1CCCCC1	2.6	2.7	10.8	-4.2	19.4*	-2.5
CSCc1c(C(=O)N2CCCc3ccccc32)oc2ccccc12	x	22.7	x	-22.2	x	9.0
SMILES	EP2 mod	OX1R antag-1	EP2 antag	CHO parental Ca	GPR7 antagonist	OX1R antag-2
COc1ccc(C2CC(c3ccccc3)=NN2C(=O)COC(=O)c2cc(S(=O)(=O)N3CCOCC3)ccc2F)cc1 (stereo unspecified)	14.6	14.9	6.6	-5.4	20.9*	-27.0
CC(C)CSc1nc(N2CCOCC2)c2c(c1C#N)CC(C)(C)SC2	57.8	39.4	8.7	-37.1	0.8	-9.0
O=C(Cn1nc(-c2ccc3c(c2)OCCO3)ccc1=O)Nc1ccc(-n2cnnn2)cc1	13.7	14.8	8.0	29.2*	-9.5	10.1
O=C1N=NC2=C1c1c3ccccc3c(O)n1CC2	-8.6	55.8*	9.0	8.3	-17.3	-7.8
CC(=O)OCCCNc1cc(Sc2nc3ccccc3s2)c2nonc2c1[N+](=O)[O-]	-21.2	29.6	41.2*	7.3	-5.8	-0.6
Cc1cc(C(=O)Cn2nc(C(=O)O)c3ccccc3c2=O)c(C)n1CCc1ccc(Cl)cc1	19.8	48.9*	5.8	-14.9	-12.1	13.1
COc1ccc(NC(=O)C(=O)N2N=C3CCCCC3C2(O)C(F)(F)F)cc1 (stereo unspecified)	61.1*	16.7	10.3	-6.3	-4.7	0.5
